An excerpt weighted towards active compounds, which were near 3.5% of everything screened.
MrgX1 allo act: positive allosteric modulators of MrgX1, primary screen, HEK293 cells, Fluo-4 calcium flux; Mas-related G-protein coupled receptor member X1 (Homo sapiens), Q96LB2; FDSS; stronger effect = higher value; B-score at 10 µM; hit rate 0.63% among 310,000; AID 588675, 2011;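 active means plate-corrected calcium response at least 3 library SD above typical, normal starting fluorescence, not activating the receptor alone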;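 further: compound read alongside a low EC10 to EC30 dose of BAM8-22 agonist; peak minus trough fluorescence over baseline measured at the second addition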
Target sequence (Q96LB2 whole entry, looked up): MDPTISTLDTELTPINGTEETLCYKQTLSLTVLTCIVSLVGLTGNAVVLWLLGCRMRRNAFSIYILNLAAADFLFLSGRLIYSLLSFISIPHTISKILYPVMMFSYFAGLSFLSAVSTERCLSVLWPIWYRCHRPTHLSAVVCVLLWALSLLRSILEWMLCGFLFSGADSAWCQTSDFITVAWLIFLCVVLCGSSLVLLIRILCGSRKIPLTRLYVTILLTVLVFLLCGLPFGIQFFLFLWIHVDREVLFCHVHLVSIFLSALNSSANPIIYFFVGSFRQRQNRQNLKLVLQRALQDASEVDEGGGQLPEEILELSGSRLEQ
MrgX1 antag: antagonists of human MrgX1 receptor, primary screen, HEK293 cells, Fluo-4 calcium flux. BAM8-22 antagonism; stronger effect = lower value. hit rate 1.3% among 310,000. B-score at 10 µM. Mas-related G-protein coupled receptor member X1 (Homo sapiens), Q96LB2;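 active means calcium-response B-score plate-corrected more than 3 library SD below zero, starting fluorescence within 5 deviations, no agonist response on first addition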;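 further: peak minus trough fluorescence over baseline after final BAM8-22 challenge near maximal dose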
RGS4 block: RGS4 inhibitors, primary screen, cell-based, HEK293 M3R inducible RGS4, calcium flux | Regulator of G-protein signaling 4 (Homo sapiens), P49798 | Fluo-4 calcium flux; stronger effect = higher value; triggered by carbachol at its EC20 | AID 463165, 2010 | hit rate 0.45% among 310,000 | B-score at 10 µM;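 active means B-score, a plate-corrected calcium signal, over three deviations above library mean, with baseline fluorescence within five deviations of library mean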;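 further: RGS4 expression induced by doxycycline in cells with stable M3 receptor; B-score is computed from the integrated fluorescence ratio over baseline after carbachol; higher B-score means a larger calcium signal and so more RGS4 inhibition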
Target sequence (P49798 whole entry, looked up): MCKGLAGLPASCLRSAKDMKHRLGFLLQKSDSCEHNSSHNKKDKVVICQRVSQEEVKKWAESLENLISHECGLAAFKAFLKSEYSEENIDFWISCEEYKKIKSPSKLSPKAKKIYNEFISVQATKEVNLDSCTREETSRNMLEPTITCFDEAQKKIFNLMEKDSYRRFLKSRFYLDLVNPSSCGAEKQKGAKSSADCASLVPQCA
RGS4 act: RGS4 potentiators or activators, primary screen, cell-based, HEK293 M3R inducible RGS4, calcium flux; B-score at 10 µM; hit rate 0.92% among 310,000; AID 463111, 2010; carbachol calcium flux Fluo4; stronger effect = lower value;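 active means B-score of the integrated calcium signal more than 4 SD below the library mean, with starting fluorescence not abnormally high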;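 further: negative B-score means reduced calcium response which marks RGS4 activation or potentiation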
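Test system: HEK293 cells with stable M3R and inducible RGS4; also added: carbachol at ECmax as muscarinic agonist stimulus; schedule: dye loading 30 min 37 °C, buffer rest 30 min RT; technique: kinetic calcium fluorescence imaging with Fluo4-AM dye, 2 µM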
MrgX1 ag: agonists of human MrgX1 receptor, primary screen, HEK293 cells, Fluo-4 calcium flux. Fluo-4 calcium fluorescence, agonist mode; stronger effect = higher value. hit rate 0.44% among 310,000. B-score at 10 µM. AID 588627, 2011;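 active means calcium response B-score plate-corrected fluorescence ratio at least 3 library SD, with starting fluorescence B-score inside 5 SD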
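Assay system: MrgX1-expressing HEK293 cells / Amount: fifteen thousand cells per well / Doses: test compound in the initial addition of three / Timing: cells plated overnight, dye loaded 0.5 h 37 °C, 0.5 h room temperature / Technique: kinetic calcium dye fluorescence, Fluo-4 NW / Control set: positive and negative controls per plate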
RGS4 inh valid: enhanced carbachol calcium response, M3R/RGS4 cells, RGS4 inhibitor project, cell-based, validation screen, HEK293 M3R/RGS4, calcium flux; shares compounds with RGS4 block; carbachol calcium Fluo-4 fluorescence; carbachol added at its EC20; 0 = buffer wells, 100 = carbachol control; calcium response, % at 10 µM; hit rate 65% among 1,700; AID 492999, 2010;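 active means duplicate-averaged calcium response above the buffer-only control mean plus 5 SD of those controls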;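 further: integrated fluorescence ratio F max minus min over baseline F0; higher response in RGS4-induced cells means RGS4 inhibition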
M3R Ca ctr: carbachol calcium response in non-induced M3R cells, confirmation, counter-screen for RGS4 inhibitor project, cell-based, HEK293 M3R; shares compounds with RGS4 block; carbachol calcium Fluo-4; submaximal (EC20) carbachol stimulus; buffer wells 0%, carbachol control wells 100%; activity (percent), % at 10 µM; hit rate 20% among 1,900; call rule not given here;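 further: RGS4 induction absent so cells express M3R without RGS4; higher means more calcium signal and flags a non-specific hit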
RGS4 inh ctr2: signal in non-induced cells without carbachol, RGS4 inhibitor counter-screen; AID 493001; shares compounds with RGS4 block; calcium response (agonist-mode artifact), % at 10 µM; hit rate 22% among 1,900; HEK293 M3R/RGS4 non-induced, Fluo-4 calcium, no carbachol; normalised: buffer wells 0%, carbachol wells 100%;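 active means duplicate-averaged calcium rise in uninduced cells above buffer wells' mean plus 5 SD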
A number is an active result; . = inactive; / = not tested or not shown.

SMILES	MrgX1 allo act	MrgX1 antag	RGS4 block	RGS4 act	MrgX1 ag	RGS4 inh valid	M3R Ca ctr	RGS4 inh ctr2
COc1ccc(S(=O)(=O)NCCC(=O)NCc2ccc(F)cc2)cc1	.	.	.	.	.	/	.	.
O=c1[nH]c2ccc(NC(=S)Nc3ccc(Cl)cc3)cc2[nH]1	.	.	.	.	.	/	/	/
O=[N+]([O-])/C=C\c1ccc(N2CCCC2)c(F)c1	/	/	36	.	/	34%	.	75%
O=S(=O)(/N=C(\Sc1ccc(Cl)cc1)c1ccccc1)c1ccccc1	.	.	.	.	.	.	.	18%
CC(=O)CCS(=O)(=O)c1ccc(Oc2ccc(S(=O)(=O)CCC(C)=O)cc2)cc1	.	.	5.2	.	.	22%	.	.
CC1=C(C(=O)Nc2ccccc2)C(c2ccco2)C(C#N)=C(SCc2ccccc2)N1 (stereo not drawn)	.	.	.	.	.	/	/	/
COCCCNC(=O)CN1C(=O)COc2ccc(S(=O)(=O)N3CCOCC3)cc21	.	.	.	.	.	.	.	.
CCOP(=O)(OCC)C(NC(=O)Nc1c(C)cc(C)cc1C)c1ccccc1 (stereo not drawn)	.	.	.	.	.	/	/	/
C#CCNC(=O)C1=C[C@H](c2ccccc2)[C@@H](CCCO)[C@H](OCC)O1	.	.	.	.	.	/	/	/
CC(=O)c1ccc(OC(=O)CCc2ccccc2)cc1	.	.	.	.	.	/	/	/
CNC(=O)c1[nH]cnc1C(=O)Nc1ccccn1	.	.	.	.	.	.	.	.
COc1ccc(NC(=O)CC2C(=O)NCCN2C(=O)Nc2ccc(C(F)(F)F)cc2)cc1 (stereo not drawn)	.	.	8.8	.	.	20%	29%	.
CC(C)(C)C(=O)NC(n1cnc2c(N3CCOCC3)ncnc21)C(Cl)(Cl)Cl (stereo not drawn)	.	.	.	.	.	/	/	/
CCOc1ccccc1NC(=O)[C@@H](NC(=O)c1ccccc1F)C(C)C	.	.	.	.	.	/	/	/
O=c1cc(-c2ccc(O)c(O)c2)oc2cc(O)cc(O)c12	.	.	.	.	.	/	/	/
c1ccc2c(c1)OCC(c1csc3ncnc(N4CCCCC4)c13)O2 (stereo not drawn)	.	.	.	.	.	/	/	/
Cc1cc(N2CCOCC2)ccc1/C=C\[N+](=O)[O-]	.	.	27.4	.	67	98.0%	57.0%	75.0%
C=CCCCCc1nc2ccccc2c(=O)n1N	.	.	.	.	.	/	/	/
CC1CCN(C(=O)c2cc(S(=O)(=O)N3CCCCC3)c[nH]2)CC1	.	.	.	.	.	/	/	/
Cc1[nH]c2ccccc2c1/C=N/Nc1nc(N2CCCCC2)nc(N2CCCCC2)n1	.	.	11	.	.	38%	63%	.
COc1ccc(-c2cc(C(=O)N3CCN(C(=O)c4ccccc4F)CC3)[nH]n2)cc1	.	.	.	.	.	/	/	/
N#Cc1nc(COc2ccccc2)oc1N1CCCC1	.	.	.	.	.	/	/	/
Cc1ccc2nc(Cl)c(/C=C/C(=O)c3ccco3)cc2c1	.	.	.	.	.	.	50%	.
c1ccc(-c2nc(N3CCN(c4ccccc4)CC3)nc(-n3ccnc3)n2)cc1	.	.	.	.	.	/	/	/
CCOc1cc(/C=C\[N+](=O)[O-])ccc1OCC(=O)Nc1ccccc1C	.	.	43	.	.	54%	47%	.
SMILES	MrgX1 allo act	MrgX1 antag	RGS4 block	RGS4 act	MrgX1 ag	RGS4 inh valid	M3R Ca ctr	RGS4 inh ctr2
COc1ccccc1CC(NC(C)=O)C(=O)NC1CCN(S(=O)(=O)c2ccccc2)CC1 (stereo not drawn)	/	/	5.7	.	/	.	.	.
CCOC(=O)N1CCc2c(sc3c2c(=O)n(Cc2ccccc2)c(=O)n3Cc2ccc(C)cc2)C1	.	.	8.68	.	.	38.0%	30.0%	.
CCOC(=O)/C(C#N)=C\C1=C(N2CCOCC2)CC(C)(C)OC1	.	.	.	.	.	/	/	/
COc1cc(/C=C2\CC/C(=C\c3cc(OC)c(OC)c(OC)c3)C2=O)cc(OC)c1OC	.	.	.	.	.	/	/	/
O=C(c1nc2ccccc2s1)N1CCN(c2ccccn2)CC1	.	.	/	/	.	/	/	/
O=[N+]([O-])c1cccc(NC2=NCCC2)c1	.	.	.	.	.	/	/	/
O=C1NC(c2ccccc2)=C(c2nc3ccccc3s2)C(c2ccc(F)cc2)N1 (stereo not drawn)	.	.	.	.	.	/	.	.
COc1ccc(NS(=O)(=O)c2cc(-c3cnc(C4CC4)o3)ccc2C)cc1	.	.	.	.	.	/	/	/
Nn1c(Cc2cccc3ccccc23)nnc1SCc1c(F)cccc1Cl	.	.	.	.	.	/	/	/
CCCOc1ccc(C(=O)CCN2CCCCC2)cc1	.	.	.	.	.	.	.	11.5%
Cc1[nH]nc(N)c1N=Nc1ccc(Br)cc1	.	.	17	.	.	20%	.	.
CN1/C(=C\C=C(/C#N)C(=O)Nc2ccc(Cl)cc2)C(C)(C)c2ccccc21	.	.	.	.	.	/	/	/
Cc1ccc(NC(=O)CN(C)C(=O)Cn2cc(C(F)(F)F)cc(Cl)c2=O)cc1	.	.	5.51	.	.	.	.	.
N#Cc1c(NC(=O)CSc2nc(N)cc(=O)[nH]2)sc2c1CCCCCC2	.	.	.	.	.	/	/	/
Cc1noc(NS(=O)(=O)c2ccc(N/C=C\C(=O)c3ccc(Br)cc3)cc2)c1C	.	.	6.7	.	.	14%	.	.
CC(=O)C1=C(C)OC(N)=C(C#N)C1c1cc([N+](=O)[O-])ccc1Cl (stereo not drawn)	.	.	.	.	.	/	/	/
CC1Cc2ccccc2N1Cc1nc2scc(-c3cccs3)c2c(=O)[nH]1 (stereo not drawn)	.	.	9.3	.	.	.	.	.
Cc1cc2cc(C)c(NCCNC(=O)c3ccccc3F)nc2cc1C	.	.	.	.	.	.	.	.
COc1ccc(-c2csc(Nc3ccc(S(=O)(=O)Nc4cc(OC)nc(OC)n4)cc3)n2)cc1	.	.	5.7	.	.	18%	.	.
COc1cc(/C=C2/S/C(=N/S(=O)(=O)Cc3ccccc3)NC2=O)c([N+](=O)[O-])cc1OC	.	.	.	.	.	.	.	.

Compound activity (PubChem BioAssay)
